Source: PubChem BioAssay
TNF necrop inh = inhibitors of TNF-alpha triggered necroptosis, primary screen, cell-based, Jurkat FADD-/-, single concentration. Jurkat FADD-/- TNF necroptosis rescue, ATP luminescence, 24 h; 0 = TNF only, 100 = no-TNF cells. activation (protection from cell death), % at 10 µM. hit rate 0.068% among 220,000. AID 463075, 2010;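 active = activation, meaning protection from cell death, of at least 50% relative to plate controls; inactive = activation below 50%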;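 also: necroptosis triggered by 40 ng/mL TNF-alpha added together with compound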
Hck Nef HTS = inhibitors of Nef-activated human Hck kinase, primary screen, biochemical, Z-Lyte FRET, 384-well, Hck-YEEI | inhibition, % at 20 µM | Tyrosine-protein kinase HCK (Homo sapiens), P08631 | Recombinant Hck-YEEI plus Nef, Z-Lyte FRET kinase assay | hit rate 0.68% among 220,000;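 active = Hck-Nef kinase inhibition above about 50%, limit read from the data; inactive = inhibition below that limit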
Runt-SMMHC FRET = inhibitors of RUNX1 Runt–CBFb-SMMHC binding, primary screen, biochemical, FRET, Cerulean-Runt, Venus-CBFb-SMMHC, uHTS | AID 1434, 2008 | inhibition, % at 20 µM | Runt-related transcription factor 1 (Homo sapiens) + Core-binding factor subunit beta … | hit rate 0.74% among 220,000 | Cerulean-Runt/Venus-CBFb-SMMHC FRET ratio 530/480, 1 h;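 active = mean inhibition across duplicate retests at 20 µM reaching about 50%, limit read from the data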;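 also: inhibitors lower the FRET ratio by blocking Runt binding to CBFb-SMMHC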
Target sequence (Q01196 whole entry, looked up): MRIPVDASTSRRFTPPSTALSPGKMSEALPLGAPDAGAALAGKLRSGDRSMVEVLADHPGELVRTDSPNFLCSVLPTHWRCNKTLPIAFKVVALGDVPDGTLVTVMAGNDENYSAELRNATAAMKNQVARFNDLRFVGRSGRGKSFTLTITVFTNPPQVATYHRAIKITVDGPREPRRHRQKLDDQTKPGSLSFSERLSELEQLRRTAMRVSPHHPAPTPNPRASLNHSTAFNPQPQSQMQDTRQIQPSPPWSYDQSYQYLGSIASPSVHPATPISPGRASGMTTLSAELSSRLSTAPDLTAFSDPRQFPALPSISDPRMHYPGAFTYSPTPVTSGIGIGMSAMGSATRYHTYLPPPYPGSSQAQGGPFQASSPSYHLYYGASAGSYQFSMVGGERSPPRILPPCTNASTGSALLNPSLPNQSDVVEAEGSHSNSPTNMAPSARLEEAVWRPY
Target sequence (Q13951 whole entry, looked up): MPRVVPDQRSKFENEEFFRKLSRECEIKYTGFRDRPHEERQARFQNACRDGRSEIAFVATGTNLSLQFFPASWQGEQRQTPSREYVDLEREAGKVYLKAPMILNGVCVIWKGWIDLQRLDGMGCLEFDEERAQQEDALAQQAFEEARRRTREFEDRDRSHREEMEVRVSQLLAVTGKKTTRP
Runt-CBFb FRET = inhibitors of RUNX1 Runt–CBFb binding, primary screen, biochemical, FRET, Cerulean-Runt, Venus-CBFb, uHTS | Runt-related transcription factor 1 (Homo sapiens) + Core-binding factor subunit beta … | Cerulean-Runt/Venus-CBFb FRET ratio 530/480, 1 h | inhibition, % at 20 µM | hit rate 0.46% among 220,000 | AID 1496, 2009;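 active = inhibition over about 50% at 20 µM in the single-dose screen, limit read from the data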
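System: Cerulean-labeled Runt domain protein | Quantity: 100 nM of each labeled protein | Schedule: 1 h compound exposure, room temperature | Detection: Fluorescence energy transfer, 422 nm excitation, 530/480 nm emission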
RanGTP-Impb inh = inhibitors of RanGTP-importin-beta interaction, primary screen, biochemical, FRET, CFP-Ran, YFP-importin-beta, homogeneous; inhibition, % (concentration not given with the values); hit rate 1.1% among 300,000; cell-free CFP-Ran/YFP-importin-beta FRET ratio; Ran GTPase (GTP-bound) - importin-beta complex; AID 2216, 2009;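 active = more than half of the replicate wells show a fall in the fluorescence ratio signal beyond about 16%, limit read from the data, passing the limit was not always enough; inconclusive = exactly half of the replicate wells pass the set limit; inactive = fewer than half of replicates pass the limit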
L929 necroptosis = inhibitors of zVAD-triggered necroptosis, primary screen, L929 cells; L929 zVAD necroptosis rescue, ATP luminescence, 24 h; with zVAD 60 µM; viability rescue, % at 10 µM; hit rate 0.38% among 220,000; AID 1377, 2008;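 active = activation, scaled between plate controls, above about 75%, limit read from the data; inactive = activation under that limit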
zVAD death conf = inhibitors of zVAD-triggered necroptosis in L929, confirmation, L929 cells, duplicate runs; shares compounds with L929 necroptosis; L929 zVAD-induced necroptosis rescue, ATP luminescence, 24 h; activation (protection from necroptosis), % at 10 µM; hit rate 16% among 760; AID 463117, 2010;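 active = mean protection from necroptosis of at least 50% over duplicate tests; inactive = mean protection below 50%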
A number is an active result; – = inactive; ? = inconclusive; · = no result given. The list is not random: actives were taken first. Their share in the collection is about 2.1%.

SMILES	TNF necrop inh	Hck Nef HTS	Runt-SMMHC FRET	Runt-CBFb FRET	RanGTP-Impb inh	L929 necroptosis	zVAD death conf
CN(C)C=NC(=O)/C(C#N)=C1\CCc2ccccc2N1	–	–	–	–	–	83	–
CCOc1cc(/C=N/Nc2nc3ccccc3[nH]2)cc(Br)c1OCC(=O)N(C)C	–	–	–	–	–	78.5	57.6
CCOC(=O)/C(N=Nc1sc(C(=O)OCC)c(C)c1C(=O)OCC)=C(\C)O	–	–	–	–	–	–	·
Cc1cnc(NC(=O)CSc2ccc(Cl)cc2)s1	–	–	–	–	–	–	·
CC(=O)Oc1ccc(C(=O)NCc2ccc3c(c2)OCO3)cc1	·	·	·	·	–	·	·
CC(=O)c1sc(NC(=O)c2ccc(C(C)(C)C)cc2)nc1C	–	–	–	–	–	75.5	–
COC(=O)[C@]1(C)N[C@H](c2ccc(-c3ccc(Cl)c(Cl)c3)c(OC)c2)[C@@H]2C(=O)N(C)C(=O)[C@@H]21	·	·	·	·	–	·	·
N#CC(C(=O)c1ccco1)c1ccccn1 (stereo unspecified)	–	–	–	–	–	81	56
COc1ccc(/C=N/Nc2nc3ccccc3o2)cc1O	–	–	–	–	–	86	–
CC1=CC(=Nc2c(C)n(C)n(-c3ccccc3)c2=O)C=CC1=O	–	–	–	–	–	76.7	50.0
COc1ccccc1C(=O)n1nc(-c2cccnc2)nc1NCc1ccccc1	–	–	–	–	–	76.9	–
CCOc1cc(/C=C/C(=O)c2ccc(O)cc2)ccc1OCC(=O)N(C)C	–	–	–	–	–	105.1	–
O=C(Nc1ccc2c(c1)ncn2C1CCCCC1)c1ccco1	–	–	–	–	–	82.1	–
O=C(CN1CCN(C(=O)c2ccco2)CC1)Nc1cccc([N+](=O)[O-])c1	–	–	–	–	–	–	·
COc1ccccc1Oc1ccc(-c2cnc3ccccc3n2)cc1[N+](=O)[O-]	–	–	–	–	–	–	·
CCN1/C(=C/C(C)=O)Sc2ccc(OC)cc21	–	–	–	–	–	–	·
O=C(Nc1ccc(N2CCN(C(=O)c3ccco3)CC2)cc1)C(c1ccccc1)c1ccccc1	–	–	–	–	–	76	–
Cc1[nH]n(-c2ccccc2)c(=O)c1C=NC1CCCCCC1	–	–	–	–	–	79.5	–
O=C(O)C1CC=CCC1C(=O)NCc1ccc(Cl)c(Cl)c1 (stereo unspecified)	·	·	·	·	–	·	·
CCCCc1[nH]c(=O)c(C#N)c2c1CSC(C)(C)C2	–	–	–	–	–	75	–
Cc1c(Cl)c(=O)oc2cc(OC(C)C)ccc12	–	–	–	–	–	–	·
Oc1ccc(-c2[nH]ncc2-c2cnn(-c3ccccc3)c2)c(O)c1	–	–	–	–	–	79	–
O=C(CCl)Nc1c[nH]c(=O)[nH]c1=O	–	–	–	–	·	80.6	–
Cc1ccccc1Oc1cc(-n2ncc(Cl)c(Cl)c2=O)ncn1	–	–	–	–	·	85	–
Cc1ccc(CN2CCS(=O)(=O)CC2)o1	–	–	–	–	–	82.7	–
CC(=O)Oc1ccc(-c2cc3ccccc3oc2=O)cc1	·	·	·	·	–	·	·
COc1ccc(OC)c(NC(=O)c2cc(S(=O)(=O)N(C)C)ccc2N2CCCC2)c1	·	·	·	·	–	·	·
CC1=NN(C(=S)Nc2ccccc2)C(C)(C)C1	–	–	–	–	–	–	·
COC(=O)c1ccc(NC(=O)CCN2CCOCC2)cc1	·	·	·	·	–	·	·
O=C(CSc1n[nH]c(=O)[nH]c1=O)N/N=C/C=C/c1ccccc1	–	–	–	–	–	–	·
